ChEMBL document CHEMBL1128709, “Discovery and structure-activity relationships of sulfonamide ETA-selective antagonists” (J Med Chem, 1995)

How the values were obtained:
Oryctolagus cuniculus = species on record: Oryctolagus cuniculus; assay: In vitro functional antagonistic testing by obtaining ET-1 concentration response curves in rabbit carotid artery rings in the presence or absence of antagonist.
How it was run: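 Concentration-response curves to ET-1 in rabbit carotid artery rings. KB determined when at least 3 antagonist concentrations were tested; apparent KB calculated when only one concentration was used.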

Endothelin-1 receptor = target: T1, Endothelin-1 receptor (Rattus norvegicus, UniProt P26684); assay: Antagonism of [125 I]ET-1 binding to the rat endothelin receptor in vascular smooth muscle VSM-A10 cells.; format: cell-based
T1 sequence (P26684 whole entry): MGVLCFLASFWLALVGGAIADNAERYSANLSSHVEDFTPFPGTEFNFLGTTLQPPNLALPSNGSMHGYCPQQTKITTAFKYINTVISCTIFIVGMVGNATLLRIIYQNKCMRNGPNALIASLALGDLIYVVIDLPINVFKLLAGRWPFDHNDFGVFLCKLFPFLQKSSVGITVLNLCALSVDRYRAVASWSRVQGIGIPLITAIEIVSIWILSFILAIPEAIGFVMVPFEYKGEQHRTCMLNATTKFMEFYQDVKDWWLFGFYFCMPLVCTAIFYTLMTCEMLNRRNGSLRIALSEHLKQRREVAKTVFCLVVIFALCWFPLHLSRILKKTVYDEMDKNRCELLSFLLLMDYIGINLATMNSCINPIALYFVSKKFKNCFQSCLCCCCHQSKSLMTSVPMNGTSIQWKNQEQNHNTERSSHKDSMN

Rattus norvegicus = species on record: Rattus norvegicus; assay: Tested for antagonistic activity against ET-1 induced increase in intracellular [Ca2+] in VSM-A10 cells.; format: functional, cell-based
How it was run: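 A10 cells challenged with 3 nM ET-1; the rise in free intracellular Ca2+ was measured with and without compound. Values reported as IC50.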

| SMILES | Kb (Oryctolagus cuniculus; read-out: KB app) [µM] | IC50 (Endothelin-1 receptor) [µM] | also measured |
| --- | --- | --- | --- |
| Cc1onc(NS(=O)(=O)c2cccc3c(N(C)C)cccc23)c1C | 0.98 | 0.06 | – |
| COC(=O)c1cccc2c(S(=O)(=O)Nc3onc(C)c3C)cccc12 | – | 3.38 | – |
| O=S(=O)(Nc1nccs1)c1ccc(O)cc1 | – | 30 | – |
| Cc1noc(NS(=O)(=O)c2cccc3c(O)cccc23)c1C | 100 | 7.8 | – |
| Cc1noc(NS(=O)(=O)c2cccc3c(N(C)C)cccc23)c1[N+](=O)[O-] | > 100 | 17.3 | – |
| Cc1[n-][o+]c(NS(=O)(=O)c2cccc([N+](=O)[O-])c2)c1C | – | 7.8 | – |
| Cc1noc(NS(=O)(=O)c2cccc3c(N4CCCC4=O)cccc23)c1C | – | 0.13 | Kb (Oryctolagus cuniculus): 9.6 µM |
| Nc1ccc(S(=O)(=O)Nc2cc(-c3ccccc3)on2)cc1 | – | > 32 | – |
| Cc1noc(NS(=O)(=O)c2cccc3c(N4CCCC4)cccc23)c1C | – | 0.03 | Kb (Oryctolagus cuniculus): 0.28 µM |
| Cc1cc(NS(=O)(=O)c2cccc3c(N(C)C)cccc23)on1 | – | 8.9 | – |
| Cc1noc(N(C)S(=O)(=O)c2ccc(N)cc2)c1C | – | > 32 | – |
| Cc1noc(NS(=O)(=O)c2ccc(NC(=O)Nc3ccccc3)cc2)c1C | – | 38 | – |
| Cc1noc(NS(=O)(=O)c2cccc3c(NCc4ccccc4)cccc23)c1C | 0.9 | 0.59 | – |
| CC(=O)Nc1cccc2cc(S(=O)(=O)Nc3onc(C)c3C)ccc12 | 40 | – | – |
| Nc1ccc(S(=O)(=O)Nc2nccs2)cc1 [SULFATHIAZOLE] | – | 69 | – |
| Cc1noc(NS(=O)(=O)c2ccc(NC(=O)CN)cc2)c1C | – | 6.5 | – |
| Cc1noc(NS(=O)(=O)c2cccc3c(N(C)C)cccc23)c1Cc1ccccc1 | – | 50 | – |
| Cc1noc(NS(=O)(=O)c2cccc3c(N4CCCCC4=O)cccc23)c1C | 7 | 0.27 | – |
| Cc1cc(NS(=O)(=O)c2ccc(N)cc2)on1 | – | 28 | – |
| Cc1noc(NS(=O)(=O)c2cccc3ccc(N)cc23)c1C | – | 1.4 | – |
| Cc1noc(NS(=O)(=O)c2cccc3c(NCCCC(=O)O)cccc23)c1C | 30 | 1.96 | – |

| SMILES | Kb (Oryctolagus cuniculus; read-out: KB app) [µM] | IC50 (Endothelin-1 receptor) [µM] | also measured |
| --- | --- | --- | --- |
| Cc1noc(NS(=O)(=O)c2ccc(N)cc2)c1C [SULFISOXAZOLE] | > 100 | – | IC50 (Rattus norvegicus): 40 µM |
| CCNc1cccc2c(S(=O)(=O)Nc3onc(C)c3C)cccc12 | – | 0.06 | Kb (Oryctolagus cuniculus): 0.5 µM |
| Cc1noc(NS(=O)(=O)c2cccc3c(N(C)C)cccc23)c1-c1ccccc1 | – | 15.9 | – |
| Cc1noc(NS(=O)(=O)c2cccc3c(NCCC(c4ccccc4)c4ccccc4)cccc23)c1C | – | 7.8 | – |
| Cc1onc(NS(=O)(=O)c2ccc(N)cc2)c1C [SULFATROXAZOLE] | – | – | IC50 (Rattus norvegicus): 40 µM |
| Cc1noc(NS(=O)(=O)c2ccc(NCC(=O)O)cc2)c1C | – | 12 | – |
| CCOC(=O)C(C)Nc1cccc2c(S(=O)(=O)Nc3onc(C)c3C)cccc12 (stereo not drawn) | – | 0.4 | Kb (Oryctolagus cuniculus): 3.1 µM |
| Cc1noc(NS(=O)(=O)c2ccc(NC(=S)Nc3ccccc3)cc2)c1C | – | 4.1 | – |
| CCCNc1ccc(S(=O)(=O)Nc2onc(C)c2C)cc1 | 40 | 27 | – |
| CCCCCNc1cccc2c(S(=O)(=O)Nc3onc(C)c3C)cccc12 | – | 0.08 | Kb (Oryctolagus cuniculus): 0.27 µM |
| Cc1cc(NS(=O)(=O)c2ccc(O)cc2)no1 | > 100 | – | – |
| CN(C)c1cccc2c(S(=O)(=O)Nc3onc4c3CCCC4)cccc12 | – | 153 | – |
| CC(=O)N(c1onc(C)c1C)S(=O)(=O)c1ccc(N)cc1 [SULFISOXAZOLE ACETYL] | – | 13 | – |
| Cc1noc(NS(=O)(=O)c2cccc3c(N(C)C)cccc23)c1C [BMS-182874] | – | – | Kb (Oryctolagus cuniculus): 0.52 µM |
| CCc1c(C)noc1NS(=O)(=O)c1cccc2c(N(C)C)cccc12 | 4 | 0.29 | – |
| Cc1noc(NS(=O)(=O)c2ccc3cc(N)ccc3c2)c1C | – | 0.66 | Kb (Oryctolagus cuniculus): 43 µM |
| CNc1cccc2c(S(=O)(=O)Nc3onc(C)c3C)cccc12 | – | 0.13 | Kb (Oryctolagus cuniculus): 1.6 µM |
| Cc1noc(NS(=O)(=O)c2cccc3c(NC(=S)Nc4ccccc4)cccc23)c1C | – | 0.15 | Kb (Oryctolagus cuniculus): 13 µM |
| Cc1noc(NS(=O)(=O)c2cccc3c(CN(C)C)cccc23)c1C | 20 | 2.8 | – |
| CCCCN(CCCC)c1cccc2c(S(=O)(=O)Nc3onc(C)c3C)cccc12 | – | 15.9 | – |
| Cc1noc(NS(=O)(=O)c2cccc3c(NC(C)C)cccc23)c1C | – | 0.02 | Kb (Oryctolagus cuniculus): 0.33 µM |

| SMILES | Kb (Oryctolagus cuniculus; read-out: KB app) [µM] | IC50 (Endothelin-1 receptor) [µM] | also measured |
| --- | --- | --- | --- |
| CC(=O)Nc1cccc2c(S(=O)(=O)Nc3onc(C)c3C)cccc12 | – | – | Kb (Oryctolagus cuniculus): 11 µM |
| Cc1noc(NS(=O)(=O)c2cccc(-c3ccccc3)c2)c1C | – | 5.4 | – |
| Cc1noc(NS(=O)(=O)c2cccc3c(N4CCCCC4)cccc23)c1C | 4 | 1.76 | – |
| Cc1noc(NS(=O)(=O)c2ccc(O)cc2)c1C | > 100 | – | – |
| Cc1noc(NS(=O)(=O)c2cccc3c(N(C)C(C)C)cccc23)c1C | – | 0.13 | Kb (Oryctolagus cuniculus): 0.7 µM |
| CC(C)(C)c1cc(NS(=O)(=O)c2ccc(N)cc2)no1 | – | > 32 | – |
| Cc1noc(NS(=O)(=O)c2ccc(NCc3ccccc3)cc2)c1C | 100 | 9.8 | – |
| Cc1cc(NS(=O)(=O)c2ccc(N)cc2)no1 [SULFAMETHOXAZOLE] | > 100 | – | – |
| Cc1noc(NS(=O)(=O)c2cccc3c(NC(=O)C(C)C)cccc23)c1C | – | 0.88 | – |
| CCOC(=O)c1c(C)noc1NS(=O)(=O)c1cccc2c(N(C)C)cccc12 | – | 31 | – |
| Nc1ccc(S(=O)(=O)Nc2noc3c2CCCC3)cc1 | – | 32 | – |
| CCCNc1cccc(S(=O)(=O)Nc2onc(C)c2C)c1 | – | 2.1 | Kb (Oryctolagus cuniculus): 70 µM |
| Cc1noc(NS(=O)(=O)c2cccc3c(NCCCCCc4ccccc4)cccc23)c1C | – | 3.05 | – |
| Cc1cnoc1NS(=O)(=O)c1cccc2c(N(C)C)cccc12 | – | 4.9 | – |
| Cc1noc(NS(=O)(=O)c2ccc(F)cc2)c1C | 40 | 1 | – |
| Cc1noc(NS(=O)(=O)c2cccc3c(C(C)(C)O)cccc23)c1C | – | 2.89 | – |
| Cc1noc(NS(=O)(=O)c2cccc3c(N)cccc23)c1C | > 10 | – | – |
| CCc1noc(NS(=O)(=O)c2cccc3c(N(C)C)cccc23)c1C | 3 | 1.17 | – |
| Nc1ccc(S(=O)(=O)Nc2nncs2)cc1 | – | 57 | – |
| Cc1noc(NC(=O)c2ccc(N)cc2)c1C | – | > 32 | – |
| Cc1noc(N(CC(=O)O)S(=O)(=O)c2ccc(N)cc2)c1C | – | > 32 | – |
